Reference: ChEMBL document CHEMBL5346889, “Discovery of 4-oxo-N-phenyl-1,4-dihydroquinoline-3-carboxamide derivatives as novel anti-inflammatory agents for the treatment of acute lung injury and sepsis” (Eur J Med Chem, 2023)
Activity calls are given as the source filed them. No cut-off for these calls is given here.

Experiments:
J774.A1 = experiment: Antiinflammatory activity in LPS-induced mouse J774.A1 cells assessed as inhibition of LPS-induced IL-6 transcription preincubated for 0.5 hrs followed by LPS stimulation for 6 hrs by RT-qPCR method; type: functional, cell-based; conditions: dose 5-10 µM, time 6.5 hrs
Summary of the method: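 J774A.1 or THP-1 cells pretreated 0.5 h at 10 or 5 μM, then LPS 0.5 μg/mL for 6 h. TRIzol RNA; IL-6, TNF-α and IL-1β transcripts by RT-qPCR, normalized to β-actin and control; 3 independent experiments, mean ± SEM.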

[1] = AUC (0 to t) in rat at 1 mg/kg, iv; type: ADME, organism-based; set-up: dose 1 mg/kg, route iv; conditions: in vivo
Summary of the method: (§1)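 Rats dosed intravenously at 1 mg/kg or orally at 10 mg/kg; plasma pharmacokinetic parameters AUC(0-t), Tmax, T1/2, Cmax and oral bioavailability F derived from the two routes.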

[2] = Half life in rat at 1 mg/kg, iv; type: ADME, organism-based; conditions: in vivo; summary of the method: as §1
[3] = Half life in rat at 10 mg/kg, po; type: ADME, organism-based; conditions: in vivo; summary of the method: as §1
[4] = Cmax in rat at 1 mg/kg, iv; type: ADME, organism-based; set-up: dose 1 mg/kg, route iv; conditions: in vivo; summary of the method: as §1
Mus musculus [5] = experiment: Protection against LPS-induced sepsis in C57/BL6 mouse model assessed as reduction of lymph node hyperplasia at 20 mg/kg, po preincubated with compound followed by LPS stimulation for 1 hr by H and E staining based analysis; type: functional, organism-based
Summary of the method: (§2)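 Mice given 20 mg/kg orally, then intraperitoneal LPS 20 mg/kg 1 h later; n = 12 per group. Kidney, liver, heart and spleen weighed; spleen sections H&E-stained for histology.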

Mus musculus [6] = experiment: Protection against LPS-induced sepsis in C57/BL6 mouse model assessed as reduction in periarterial lymphatic sheath thickening at 20 mg/kg, po preincubated with compound followed by LPS stimulation for 1 hr by H and E staining based analysis; type: functional, organism-based; summary of the method: as §2

COc1cc2nccc(Oc3ccc(NC(=O)c4cn(-c5ccccc5)c5ccccc5c4=O)cc3)c2cc1OC
inhibition (J774.A1): Dose-Dependent Effect | AUC(0-t) [1]: 6320 ng·h/mL | half-life [2]: 8.9 h | half-life [3]: 11.8 h | Cmax [4]: 1360 ng/mL | Activity (Mus musculus [5]): Active | Activity (Mus musculus [6]): Active
